One series relates to HCT-116. Briefly: Antiproliferative activity against human HCT116 cells after 48 hrs by MTT assay. Type of series: functional, cell-based. The following applies: HCT-116, 48 h. An outline of the steps:
(§1)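 MTT dye-uptake viability assay; cells seeded at 2.5 × 10^3 per well, grown in RPMI 1640/DMEM with 10% FBS and penicillin/streptomycin at 37 °C, 5% CO2. Exposure to compounds for 48 h over 100 nM to 100 μM. IC50 versus untreated control, given as mean ± SD of three independent experiments.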

Another series relates to MCF7. The series is described as follows: Antiproliferative activity against human MCF7 cells after 48 hrs by MTT assay. Format: functional, cell-based. Conditions: MCF7, 48 h. An outline of the steps:
as §1
A general note: Formazan colour is commonly taken as a measure of viable cells.

Series [1] relates to PC-3. The series is described as follows: Antiproliferative activity against human PC3 cells after 48 hrs by MTT assay. Type of series: functional, cell-based. The following applies: PC-3, 48 h. An outline of the steps: as §1
For series [2], the system named is PC-3. The series is described as follows: Induction of mitochondrial membrane potential loss in human PC3 cells after 24 hrs by JC1 staining based fluorescence microscopic method. Format: functional, cell-based. In outline:
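Treated PC-3 cells (1 × 10^6 per well) washed with cold PBS and stained with JC-1 at 1 μM final for 30 min at 37 °C. Aggregates and monomers assessed by fluorescence microscopy.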

Series [3] deals with PC-3. Briefly: Effect on total mTOR protein expression in human PC3 cells at 2.5 to 4.5 uM after 24 hrs by Western blot method. Format: ADME, cell-based. Conditions: pc-3, 24 h. In outline:
(§2)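 PC-3 cells exposed to indicated concentrations or DMSO, then lysed. Equal protein amounts analysed by western blotting, with β-actin as loading control. Representative of three independent experiments.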

Series [4] deals with PC-3. The series is described as follows: Inhibition of PI3K/Akt in human PC3 cells assessed as downregulation of NF-kB dependant MMP9 protein expression at 2.5 to 4.5 uM after 24 hrs by Western blot method. Format: functional, cell-based. An outline of the steps:
as §2
Background: Immunoblotting shows a protein as a band on a membrane.

In series [5] the target is RAC-alpha serine/threonine-protein kinase (Homo sapiens) (UniProt P31749). The series is described as follows: Inhibition of AKT phosphorylation in human PC3 cells at 2.5 to 4.5 uM after 24 hrs by Western blot method. Type of series: cell-based. In outline:
as §2

The test system of series [6] is PC-3. Briefly: Induction of apoptosis in human PC3 cells assessed as caspase-3/7 activation by caspase3/7-Glo assay. Type of series: functional, cell-based. An outline of the steps: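 Cells seeded at 5 × 10^3 per well in 96-well plates for 24 h, then treated. Caspase-3/7 Glo reagent/substrate mix added for 25 min, and luminescence read.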
For series [7], the system named is PC-3. The series is described as follows: Antimetastatic activity against human PC3 cells assessed as increase in E-cadherin protein expression at 2.5 to 4.5 uM after 24 hrs by Western blot method. Type of series: functional, cell-based. An outline of the steps:
as §2

In series [8] the test system is PC-3. Briefly: Inhibition of VEGF-induced cell scattering in human PC3 cells at 2.5 to 4.5 uM after 24 to 48 hrs by inverted microscopic assay. Format: functional, cell-based. An outline of the steps: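 PC-3 cells seeded at 1000 per well and grown 3–4 days into discrete colonies. Stimulated with VEGF in growth medium with graded concentrations. After overnight (24 h) incubation, individual colonies observed by bright-field/inverted microscopy and photographed. Representative of three experiments.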

For series [9], the system named is PC-3. Briefly: Antimigratory activity against human PC3 cells assessed as reduction in wound closure after 48 hrs by inverted microscopic assay. Format: functional, cell-based. Conditions: in the assay text read “24 hrs” for “48 hrs”. In outline: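 Scratch assay. PC-3 cells (5 × 10^5 per well) grown 24 h to a confluent monolayer, then serum-starved 24 h. Monolayer scratched with a pipette tip and washed, then treated in 1.0% serum medium with graded concentrations or DMSO for 24 h. Photographed at 20×. % wound closure = [1 – (area t1/area t0) × 100%].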

Series [10] deals with PC-3. Briefly: Effect on total AKT protein expression in human PC3 cells at 2.5 to 4.5 uM after 24 hrs by Western blot method. Format: ADME, cell-based. Conditions: pc-3, 24 h. In outline:
as §2

The test system of the next series is BPH-1. Briefly: Antiproliferative activity against human BPH1 cells after 48 hrs by MTT assay. Type of series: cell-based. The following applies: BPH-1, 48 h.
The species named for series [11] is Homo sapiens. Briefly: Inhibition of PI3K/Akt in human PC3 cells assessed as reduction in NF-kB dependant MMP2 activation after 48 hrs by gelatin zymographic method. Format: cell-based. In outline: (§3)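 Gelatin zymography. Subconfluent (70–80%) PC-3 cells in fresh medium incubated 48 h with increasing concentrations. Equal protein from conditioned media run on 7.5% SDS-PAGE containing 0.1% gelatin, 100 V, 3 h, 4 °C. Gels washed in 2% Triton X-100, incubated overnight at 37 °C in Tris-HCl pH 8.0/10 mM CaCl2 buffer, then Coomassie stained. BSA as loading control.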

The test system of series [12] is PC-3. Briefly: Antimetastatic activity against human PC3 cells assessed as decrease in vimentin protein expression at 2.5 to 4.5 uM after 24 hrs by Western blot method. Type of series: functional, cell-based. In outline:
as §2

For series [13], the target named is Serine/threonine-protein kinase mTOR (Homo sapiens) (UniProt P42345). The series is described as follows: Inhibition of mTOR signaling in human PC3 cells assessed as reduction in S6K protein expression at 2.5 to 4.5 uM after 24 hrs by Western blot method. Type of series: cell-based. An outline of the steps: as §2
Series [14] shares this target. The series is described as follows: Inhibition of mTOR phosphorylation in human PC3 cells at 2.5 to 4.5 uM after 24 hrs by Western blot method. Format: cell-based. In outline:
as §2

Series [15] is filed under the species Homo sapiens. The series is described as follows: Inhibition of PI3K/Akt in human PC3 cells assessed as reduction in NF-kB dependant MMP9 activation after 48 hrs by gelatin zymographic method. Format: cell-based. An outline of the steps: as §3
In series [16] the test system is PC-3. The series is described as follows: Anti-invasive activity against human PC3 cells after 48 hrs by Boyden chamber assay. Type of series: functional, cell-based. An outline of the steps:
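Matrigel (Boyden chamber) invasion kit used per manufacturer. PC-3 cells (1.2 × 10^6 per well) treated with graded concentrations or DMSO vehicle. Invaded cells counted per field and imaged at 20× magnification. Three independent experiments.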

In series [17] the test system is PC-3. Briefly: Inhibition of colony formation in human PC3 cells at 2.5 to 4.5 uM after 5 days by crystal violet staining based inverted microscopic assay. Format: functional, cell-based. In outline:
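Clonogenic assay. PC-3 cells (1 × 10^3 per well) plated, medium replaced after 24 h, then exposed to graded concentrations or DMSO vehicle for 5 days. Colonies stained with crystal violet, counted randomly and imaged at 20×. Three independent experiments.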

The species entered for series [18] is Homo sapiens. Briefly: Inhibition of PI3K/Akt in human PC3 cells assessed as downregulation of NF-kB dependant MMP2 protein expression at 2.5 to 4.5 uM after 24 hrs by Western blot method. Format: cell-based. In outline:
as §2

Series [19] has as its system PC-3. The series is described as follows: Anti-invasive activity against human PC3 cells assessed as increase in TIMP1 protein expression after 24 hrs by Western blot method. Type of series: functional, cell-based. An outline of the steps:
as §2

The species named for series [20] is Homo sapiens. The series is described as follows: Inhibition of PI3K/Akt signaling in human PC3 cells assessed as downregulation of NF-kB expression after 24 hrs by Western blot method. Format: cell-based. In outline:
as §2

Active and inactive are the calls of the source. The rule behind the calls is not given here. A value given as a limit tells only on which side of the number the result lay.

Usually IC50 stands for the midpoint of a concentration-inhibition curve.

Chain of RAC-alpha serine/threonine-protein kinase (Homo sapiens) (P31749 whole entry): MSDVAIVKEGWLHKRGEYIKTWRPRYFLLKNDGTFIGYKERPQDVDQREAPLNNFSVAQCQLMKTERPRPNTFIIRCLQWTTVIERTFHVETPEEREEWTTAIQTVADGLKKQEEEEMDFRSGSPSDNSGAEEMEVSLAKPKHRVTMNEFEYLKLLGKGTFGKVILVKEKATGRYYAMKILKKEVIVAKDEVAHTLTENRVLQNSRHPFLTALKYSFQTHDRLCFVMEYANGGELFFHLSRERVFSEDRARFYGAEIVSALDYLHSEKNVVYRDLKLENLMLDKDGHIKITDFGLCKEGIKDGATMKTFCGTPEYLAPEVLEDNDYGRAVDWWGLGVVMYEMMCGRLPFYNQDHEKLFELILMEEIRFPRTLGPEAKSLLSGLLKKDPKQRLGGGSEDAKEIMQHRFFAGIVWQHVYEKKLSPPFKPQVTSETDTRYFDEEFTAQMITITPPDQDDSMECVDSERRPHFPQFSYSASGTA

With `COc1cc(/C=C/C(C)=O)ccc1OCc1cn(-c2ccccc2)nn1`, the 50% inhibitory concentration (IC50) with HCT-116 was 67.3 µM; with MCF7, over 100 µM; in the series on PC-3 [1], 78.6 µM.
Take `COc1cc(/C=C/C(C)=O)ccc1O` [DEHYDROZINGERONE]: the half-inhibitory concentration (IC50) came out at 34.8 µM in the series with HCT-116, 54.6 µM in the series with MCF7 and 43.2 µM in the series on PC-3 [1].
Regarding `COc1cc(/C=C/C(C)=O)ccc1OCc1cn(-c2ccc([N+](=O)[O-])cc2)nn1`, the 50% inhibitory concentration (IC50) is 96.3 µM in the series with HCT-116, over 100 µM in the series on MCF7 and 46.7 µM in the series with PC-3 [1].
Regarding `COc1cc(/C=C/C(C)=O)ccc1OCc1cn(-c2cc(F)cc(Br)c2)nn1`, the half-inhibitory concentration (IC50) with HCT-116 was 45.4 µM; in the series on MCF7, 65.5 µM; in the series on PC-3 [1] it was 56.9 µM.
The corresponding values for `COc1cc(/C=C/C(C)=O)ccc1OCc1cn(-c2ccc(C=O)cc2)nn1` are 76.2 µM, 86.4 µM and 80.7 µM.
For `COc1cccc(-n2cc(COc3ccc(/C=C/C(C)=O)cc3OC)nn2)c1`, the IC50 with HCT-116 worked out at 29.6 µM; in the series with MCF7, 1.8 µM; in the series with PC-3 [1], 31.6 µM.
The like results for `COc1cc(/C=C/C(C)=O)ccc1OCc1cn(-c2ccc(-c3ccccc3)cc2)nn1` were, in that order, 65.2 µM, 65.4 µM and 56.8 µM.
In the case of `COc1cc(/C=C/C(C)=O)ccc1OCc1cn(-c2ccc(/N=N/c3ccccc3)cc2)nn1`, the IC50 in the series with HCT-116 is over 100 µM; in the series on MCF7, 75.9 µM; in the series with PC-3 [1] it was 42.1 µM.
The like results for `COc1cc(/C=C/C(C)=O)ccc1OCc1cn(-c2ccccc2CO)nn1` were, in that order, over 100 µM, 65.8 µM and 50.3 µM.
The like results for `CCOC(=O)c1ccc(-n2cc(COc3ccc(/C=C/C(C)=O)cc3OC)nn2)cc1` were, in that order, 78.9 µM, over 100 µM and 59.2 µM.
In the case of `COc1cc(/C=C/C(C)=O)ccc1OCc1cn(-c2ccccc2Cl)nn1`, the IC50 with HCT-116 worked out at 39 µM; with MCF7, 2.19 µM; in the series with PC-3 [1], 48 µM.
Take `COc1cc(/C=C/C(C)=O)ccc1OCc1cn(-c2ccc(NC(=O)c3ccccc3)cc2)nn1`: the IC50 was over 100 µM with HCT-116, 86.7 µM with MCF7 and 76.8 µM in the series on PC-3 [1].
The like results for `COc1cc(/C=C/C(C)=O)ccc1OCc1cn(-c2ccccc2O)nn1` were, in that order, 76.4 µM, over 100 µM and 59.2 µM.
With `COc1cc(/C=C/C(C)=O)ccc1OCc1cn(-c2c(F)cccc2F)nn1`, the half-maximal inhibitory concentration (IC50) came out at 37.7 µM with HCT-116, 2.03 µM with MCF7 and 24.2 µM in the series on PC-3 [1].
With `COc1cc(/C=C/C(C)=O)ccc1OCc1cn(-c2ccc(C)cc2)nn1`, the values for the half-maximal inhibitory concentration (IC50) in the series on HCT-116, in the series on MCF7 and with PC-3 [1] were 76.6 µM, over 100 µM and 58.1 µM, respectively.
For the molecule `C#CCOc1ccc(/C=C/C(C)=O)cc1OC`, the IC50 with HCT-116 worked out at 49.7 µM; in the series with MCF7 it was 65.4 µM; in the series on PC-3 [1], 40.2 µM.
Take `COc1cc(/C=C/C(C)=O)ccc1OCc1cn(-c2ccc(C(F)(F)F)c(C(F)(F)F)c2)nn1`: the 50% inhibitory concentration (IC50) was 57.8 µM in the series on HCT-116, 87.4 µM with MCF7 and 67.2 µM with PC-3 [1].
Turning to `COc1ccc(-n2cc(COc3ccc(/C=C/C(C)=O)cc3OC)nn2)cc1`, the values for the concentration for half-maximal inhibition (IC50) with HCT-116, in the series on MCF7 and in the series on PC-3 [1] were 21.3 µM, 33.7 µM and 2.01 µM, respectively.
`COc1cc(/C=C/C(C)=O)ccc1OCc1cn(-c2ccccc2OC)nn1`: the IC50 in the series with HCT-116 worked out at 25.7 µM; in the series with MCF7, 29.1 µM; in the series with PC-3 [1] it was 2.04 µM.
In the case of `COc1cc(/C=C/C(C)=O)ccc1OCc1cn(-c2c(Cl)cccc2Cl)nn1`, the IC50 in the series with HCT-116 is 2 µM; in the series with MCF7 it was 26.6 µM; in the series on BPH-1, over 100 µM; with PC-3 [1] it was 3.07 µM. The Activity result in the series on PC-3 [2] is “Dose-dependent effect”; in the series with PC-3 [3] it was “Non-Toxic”; with PC-3 [9] it was “Dose-dependent effect”; in the series on PC-3 [10] it was “Non-Toxic”; with PC-3 [16] it was “Dose-dependent effect”; with PC-3 [19], “Dose-dependent effect”. In addition, the inhibition entry (in the series with PC-3 [4]; in [5]; with PC-3 [8]; in series [13]; in [14]; in the series on PC-3 [17]) was “Active” in each case. For the same molecule, in the series filed under Homo sapiens [18], the inhibition result was “Active”. Moreover, the outcome in the series with PC-3 [6], with PC-3 [7] and with PC-3 [12] was Active. Also, the inhibition entry in the series filed under Homo sapiens [11], in the series listed under Homo sapiens [15] and in the series filed under Homo sapiens [20] was “Dose-dependent effect” in each case.

These data come from ChEMBL document CHEMBL4261549 (Medchemcomm, 2017).
